How the values were obtained:
HCT8/ADR cells [1] = experiment: Effect of verapamil; assay type: cell-based, human; conditions: HCT8/ADR cells pretreated with verapamil 50 μmol/L for 2 h; drug incubation 1 h or 2 h; flow cytometry
HCT8 cells = experiment: In vitro cytotoxicity, MTT assay; assay type: cell-based, human; conditions: 48 h, Dox-equivalent concentration
Summary of the method: (§1)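 HCT8 and HCT8/ADR cells were grown in RPMI-1640 with 10% FBS, streptomycin and penicillin at 37 °C under 5% CO₂. Cells were seeded at 5×10^3 per well and grown 24 h, then exposed to varying concentrations of test nanoparticles or free Dox for 48 h. MTT (5 mg/mL stock) was added for a further 4 h, then DMSO. Absorbance was read at 490 nm and viability calculated. Run in triplicate.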

BALB/c-nu nude mice = experiment: Preliminary treatment safety in tumor-bearing nude mice; assay type: in vivo
Summary of the method: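 Female BALB/c-nu nude mice aged 3-4 weeks received 1×10^6 HCT8/ADR cells subcutaneously on the back. They were randomised into five groups of six: PBS, test nanoparticles or Dox given peritumorally, and test nanoparticles or Dox given intravenously. Dosing started at about 100 mm³ tumour volume, at 2 mg/kg Dox-equivalent every two days over 22 d. Body weight was monitored. At endpoint, organs were weighed, organ coefficient was taken as organ weight/body weight×100%, and histology was done.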

HCT8/ADR cells [2] = experiment: Intranuclear distribution by confocal microscopy; assay type: cell-based, human; conditions: 4 h incubation, DAPI counterstain
Summary of the method: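 HCT8/ADR cells were seeded at 2×10^4 per well in RPMI-1640 with 10% FBS and grown 24 h. They were incubated 4 h with test nanoparticles or free Dox, washed twice in ice-cold PBS, and fixed in fresh 4% paraformaldehyde for 15 min at room temperature. Nuclei were counterstained with DAPI and imaged by confocal laser scanning microscopy for Dox fluorescence.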

HCT8/ADR cells [3] = experiment: In vitro cytotoxicity, MTT assay; assay type: cell-based, human; conditions: 48 h, concentration up to 20 μg/mL
Summary of the method: as §1

SMILES: COc1cccc2c1C(=O)c1c(O)c3c(c(O)c1C2=O)C[C@@](O)(C(=O)CO)C[C@@H]3O[C@H]1C[C@H](N)[C@H](O)[C@H](C)O1 [Dox, Doxorubicin]
- change of uptake efficiency after verapamil (HCT8/ADR cells [1]): clearly increased uptake efficiency
- IC50 (cell proliferation) (HCT8 cells): approximately 1 μg/mL
- body weight change (BALB/c-nu nude mice; Dox dose 2 mg/kg per two days over 22 d, nude mice bearing HCT8/ADR tumor): remarkable body weight loss
- histological examination of major organs (BALB/c-nu nude mice; at experimental endpoint, 22 d): degeneration and edema and focal cytolysis necrosis in the liver and spleen
- organ coefficient of liver and spleen (BALB/c-nu nude mice; iv, at experimental endpoint, 22 d): reduced markedly
- Dox-related red fluorescence, intranuclear accumulation (HCT8/ADR cells [2]): hardly observed
- antitumor activity (cytotoxicity) (HCT8/ADR cells [3]): ineffective
